Measured values as given in ChEMBL document CHEMBL4706691, “Bicyclic Diazepinones as Dual Ligands of the α2δ-1 Subunit of Voltage-Gated Calcium Channels and the Norepinephrine Transporter” (J Med Chem, 2021).

Assays:
[1] = molecular target: Voltage-dependent calcium channel subunit alpha-2/delta-1 (Homo sapiens, UniProt P54289); experiment: Displacement of [3H]-gabapentin from human Cav alpha2delta1 expressed in CHO-K1 cell membranes incubated for 60 mins by scintillation counting method; parameters: species or system Cell membrane
Procedure, shortened: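 Nonspecific binding defined with 10 μM pregabalin. Test compounds at five concentrations in duplicate, giving Ki. Bound radioactivity collected by filtration on PEI-soaked GF/C, washed with cold 50 mM Tris-HCl, then scintillation counted.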

[2] = molecular target: Voltage-dependent calcium channel subunit alpha-2/delta-2 (Homo sapiens, UniProt Q9NY47); experiment: Displacement of [3H]-gabapentin from human Cav alpha2delta2 expressed in HEK293 cell membranes incubated for 60 mins by scintillation counting method
[3] = molecular target: T1, Sodium-dependent noradrenaline transporter (Homo sapiens, UniProt P23975); experiment: Displacement of [3H]-nisoxetine from human NET expressed in HEK293 cell membranes incubated for 60 mins by scintillation counting method
[4] = molecular target: T1, Sodium-dependent noradrenaline transporter; experiment: Inhibition of human NET expressed in HEK293 cells assessed as reduction in ASP+ uptake incubated for 20 mins before ASP+ addition and measured after 90 mins by scintillation counting method
[5] = molecular target: T2, CYP1A2 (Homo sapiens, UniProt P05177); experiment: Inhibition of human CYP1A2 at 1 uM relative to control; type: ADME
T2 sequence (P05177 whole entry): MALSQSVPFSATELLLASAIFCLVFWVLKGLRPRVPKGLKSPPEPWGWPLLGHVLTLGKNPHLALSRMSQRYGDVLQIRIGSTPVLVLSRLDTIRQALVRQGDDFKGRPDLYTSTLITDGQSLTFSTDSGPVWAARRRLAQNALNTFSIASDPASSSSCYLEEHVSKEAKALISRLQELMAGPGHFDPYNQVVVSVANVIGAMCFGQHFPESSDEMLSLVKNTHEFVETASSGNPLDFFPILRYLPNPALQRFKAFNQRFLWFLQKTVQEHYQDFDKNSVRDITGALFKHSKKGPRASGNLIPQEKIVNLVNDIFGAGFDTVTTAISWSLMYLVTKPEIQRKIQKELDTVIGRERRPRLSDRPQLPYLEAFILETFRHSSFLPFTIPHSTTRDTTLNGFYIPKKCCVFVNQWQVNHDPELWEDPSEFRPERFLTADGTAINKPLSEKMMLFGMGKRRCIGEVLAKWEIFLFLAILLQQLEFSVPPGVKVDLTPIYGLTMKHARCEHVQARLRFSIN

[6] = molecular target: CYP2C9 (Homo sapiens, UniProt P11712); experiment: Inhibition of human CYP2C9 at 1 uM relative to control; type: ADME
[7] = molecular target: CYP2C19 (Homo sapiens, UniProt P33261); experiment: Inhibition of human CYP2C19 at 1 uM relative to control; type: ADME
[8] = molecular target: CYP2D6 (Homo sapiens, UniProt P10635); experiment: Inhibition of human CYP2D6 at 1 uM relative to control; type: ADME
[9] = molecular target: CYP3A4 (Homo sapiens, UniProt P08684); experiment: Inhibition of human CYP3A4 at 1 uM relative to control; type: ADME
[10] = molecular target: Voltage-gated inwardly rectifying potassium channel KCNH2 (Homo sapiens, UniProt Q12809); experiment: Inhibition of human ERG
[11] = Intrinsic clearance in human liver microsomes
[12] = Intrinsic clearance in rat liver microsomes

T1 sequence (P23975 whole entry): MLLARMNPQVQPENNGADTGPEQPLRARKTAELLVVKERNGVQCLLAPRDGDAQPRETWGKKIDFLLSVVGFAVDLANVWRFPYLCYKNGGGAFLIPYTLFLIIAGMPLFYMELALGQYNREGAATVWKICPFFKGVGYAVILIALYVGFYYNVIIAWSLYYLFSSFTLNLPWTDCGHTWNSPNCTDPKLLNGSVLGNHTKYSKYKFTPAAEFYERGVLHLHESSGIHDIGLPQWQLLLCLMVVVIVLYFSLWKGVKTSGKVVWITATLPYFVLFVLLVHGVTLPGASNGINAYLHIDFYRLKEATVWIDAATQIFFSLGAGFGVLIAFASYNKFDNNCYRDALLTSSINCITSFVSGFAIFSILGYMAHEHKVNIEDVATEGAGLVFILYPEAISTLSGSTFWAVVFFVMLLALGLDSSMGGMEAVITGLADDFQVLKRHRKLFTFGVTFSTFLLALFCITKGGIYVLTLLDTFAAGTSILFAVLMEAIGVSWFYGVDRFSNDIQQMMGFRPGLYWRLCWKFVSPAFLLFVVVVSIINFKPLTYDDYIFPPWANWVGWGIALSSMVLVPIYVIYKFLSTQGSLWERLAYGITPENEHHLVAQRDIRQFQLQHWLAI
Sequence of CYP2C9 (P11712 whole entry): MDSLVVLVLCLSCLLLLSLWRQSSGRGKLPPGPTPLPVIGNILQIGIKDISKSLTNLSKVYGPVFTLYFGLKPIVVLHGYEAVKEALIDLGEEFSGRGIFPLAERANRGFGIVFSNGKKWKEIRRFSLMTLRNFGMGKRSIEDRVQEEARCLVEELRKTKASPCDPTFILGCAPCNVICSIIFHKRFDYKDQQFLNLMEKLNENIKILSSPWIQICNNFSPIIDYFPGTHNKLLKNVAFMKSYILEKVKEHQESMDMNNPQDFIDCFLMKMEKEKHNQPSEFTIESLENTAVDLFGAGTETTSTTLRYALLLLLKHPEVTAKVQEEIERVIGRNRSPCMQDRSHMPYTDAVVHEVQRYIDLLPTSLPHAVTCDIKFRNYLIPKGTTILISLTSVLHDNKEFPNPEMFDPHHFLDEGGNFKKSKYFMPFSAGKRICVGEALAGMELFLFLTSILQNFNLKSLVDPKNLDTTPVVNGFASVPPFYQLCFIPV
Sequence of CYP2D6 (P10635 whole entry): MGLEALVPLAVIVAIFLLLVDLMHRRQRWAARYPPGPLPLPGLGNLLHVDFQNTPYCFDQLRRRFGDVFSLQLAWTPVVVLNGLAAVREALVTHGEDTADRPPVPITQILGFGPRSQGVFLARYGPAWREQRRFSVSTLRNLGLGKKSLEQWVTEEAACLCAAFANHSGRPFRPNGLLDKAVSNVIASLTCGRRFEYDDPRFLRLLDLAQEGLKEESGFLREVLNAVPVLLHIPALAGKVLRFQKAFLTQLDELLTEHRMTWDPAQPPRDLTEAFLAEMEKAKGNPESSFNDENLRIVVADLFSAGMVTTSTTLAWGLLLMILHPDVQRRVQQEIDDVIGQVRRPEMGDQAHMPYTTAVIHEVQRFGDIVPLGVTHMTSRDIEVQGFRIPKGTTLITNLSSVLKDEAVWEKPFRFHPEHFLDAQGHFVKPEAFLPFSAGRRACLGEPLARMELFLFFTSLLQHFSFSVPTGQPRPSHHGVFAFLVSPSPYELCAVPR
Sequence of Voltage-gated inwardly rectifying potassium channel KCNH2 (Q12809 whole entry): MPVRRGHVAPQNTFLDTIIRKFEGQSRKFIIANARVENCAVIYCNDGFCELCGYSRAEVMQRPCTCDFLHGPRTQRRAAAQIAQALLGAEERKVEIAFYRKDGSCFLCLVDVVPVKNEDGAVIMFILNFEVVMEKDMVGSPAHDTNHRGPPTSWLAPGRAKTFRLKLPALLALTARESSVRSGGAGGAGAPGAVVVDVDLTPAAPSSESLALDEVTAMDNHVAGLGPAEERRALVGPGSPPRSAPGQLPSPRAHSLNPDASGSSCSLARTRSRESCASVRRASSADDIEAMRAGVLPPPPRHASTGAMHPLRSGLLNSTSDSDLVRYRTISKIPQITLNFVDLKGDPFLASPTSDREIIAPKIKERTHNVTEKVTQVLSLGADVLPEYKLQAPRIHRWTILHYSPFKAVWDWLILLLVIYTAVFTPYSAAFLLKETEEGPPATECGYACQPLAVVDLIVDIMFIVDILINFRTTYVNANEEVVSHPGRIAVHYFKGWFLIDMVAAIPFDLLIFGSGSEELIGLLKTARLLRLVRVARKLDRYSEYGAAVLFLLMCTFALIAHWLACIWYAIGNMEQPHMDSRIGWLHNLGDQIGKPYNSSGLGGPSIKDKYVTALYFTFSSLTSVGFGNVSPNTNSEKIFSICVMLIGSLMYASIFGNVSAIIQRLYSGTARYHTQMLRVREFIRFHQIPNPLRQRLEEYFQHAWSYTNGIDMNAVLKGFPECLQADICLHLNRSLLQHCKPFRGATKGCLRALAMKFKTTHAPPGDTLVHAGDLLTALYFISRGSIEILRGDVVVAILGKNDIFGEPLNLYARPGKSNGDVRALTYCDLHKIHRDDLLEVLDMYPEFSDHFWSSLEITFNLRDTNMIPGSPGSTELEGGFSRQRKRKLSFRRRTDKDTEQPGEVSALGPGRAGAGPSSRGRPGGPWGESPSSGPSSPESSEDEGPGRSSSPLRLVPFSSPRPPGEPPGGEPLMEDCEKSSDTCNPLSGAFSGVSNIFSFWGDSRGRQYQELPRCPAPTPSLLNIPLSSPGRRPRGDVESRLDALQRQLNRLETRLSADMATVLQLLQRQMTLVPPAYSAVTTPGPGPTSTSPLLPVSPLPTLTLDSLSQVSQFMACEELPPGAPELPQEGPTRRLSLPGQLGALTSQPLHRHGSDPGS
Sequence of CYP2C19 (P33261 whole entry): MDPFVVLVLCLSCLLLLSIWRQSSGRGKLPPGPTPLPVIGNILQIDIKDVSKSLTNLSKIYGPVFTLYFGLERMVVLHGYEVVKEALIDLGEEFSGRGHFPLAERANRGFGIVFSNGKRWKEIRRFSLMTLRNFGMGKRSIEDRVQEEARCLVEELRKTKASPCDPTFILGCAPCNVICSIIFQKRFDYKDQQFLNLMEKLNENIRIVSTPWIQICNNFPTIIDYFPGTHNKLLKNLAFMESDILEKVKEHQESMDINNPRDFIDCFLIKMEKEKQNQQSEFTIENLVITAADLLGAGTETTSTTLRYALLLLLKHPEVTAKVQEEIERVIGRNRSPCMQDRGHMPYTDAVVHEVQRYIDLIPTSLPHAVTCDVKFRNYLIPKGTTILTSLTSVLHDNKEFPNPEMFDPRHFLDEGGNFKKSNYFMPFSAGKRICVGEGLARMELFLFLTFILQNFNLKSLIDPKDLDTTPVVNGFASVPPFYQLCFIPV
Sequence of Voltage-dependent calcium channel subunit alpha-2/delta-1 (P54289 25-956 limits assumed): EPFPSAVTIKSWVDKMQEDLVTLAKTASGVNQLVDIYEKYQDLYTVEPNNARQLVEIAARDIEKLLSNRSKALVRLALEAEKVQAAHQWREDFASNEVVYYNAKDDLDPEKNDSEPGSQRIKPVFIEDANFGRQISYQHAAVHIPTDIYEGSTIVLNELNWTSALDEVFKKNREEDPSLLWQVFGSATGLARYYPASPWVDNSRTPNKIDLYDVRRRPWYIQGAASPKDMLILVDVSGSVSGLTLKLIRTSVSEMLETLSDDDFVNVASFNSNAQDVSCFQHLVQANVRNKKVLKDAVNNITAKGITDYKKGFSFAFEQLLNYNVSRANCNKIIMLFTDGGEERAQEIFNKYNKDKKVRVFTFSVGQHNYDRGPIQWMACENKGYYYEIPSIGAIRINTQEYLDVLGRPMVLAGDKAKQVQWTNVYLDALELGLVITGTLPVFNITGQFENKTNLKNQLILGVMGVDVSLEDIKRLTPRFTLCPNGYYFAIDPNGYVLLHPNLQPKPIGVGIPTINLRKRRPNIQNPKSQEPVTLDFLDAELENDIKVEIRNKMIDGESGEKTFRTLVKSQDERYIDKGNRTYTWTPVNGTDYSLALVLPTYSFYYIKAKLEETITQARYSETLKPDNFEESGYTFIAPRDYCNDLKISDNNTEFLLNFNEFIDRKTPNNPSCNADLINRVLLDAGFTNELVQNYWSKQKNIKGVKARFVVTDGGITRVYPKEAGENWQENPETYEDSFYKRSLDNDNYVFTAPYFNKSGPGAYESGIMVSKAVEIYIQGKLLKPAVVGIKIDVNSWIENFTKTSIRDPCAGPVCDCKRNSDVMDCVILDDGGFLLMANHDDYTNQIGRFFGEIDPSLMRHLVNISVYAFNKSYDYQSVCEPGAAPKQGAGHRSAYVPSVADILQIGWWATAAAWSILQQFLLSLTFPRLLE
Sequence of Voltage-dependent calcium channel subunit alpha-2/delta-1 (P54289 957-1103 limits assumed): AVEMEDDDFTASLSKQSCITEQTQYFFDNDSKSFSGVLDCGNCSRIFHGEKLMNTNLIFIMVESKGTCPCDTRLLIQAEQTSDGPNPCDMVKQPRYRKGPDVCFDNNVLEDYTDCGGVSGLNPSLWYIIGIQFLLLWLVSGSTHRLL
Sequence of CYP3A4 (P08684 whole entry): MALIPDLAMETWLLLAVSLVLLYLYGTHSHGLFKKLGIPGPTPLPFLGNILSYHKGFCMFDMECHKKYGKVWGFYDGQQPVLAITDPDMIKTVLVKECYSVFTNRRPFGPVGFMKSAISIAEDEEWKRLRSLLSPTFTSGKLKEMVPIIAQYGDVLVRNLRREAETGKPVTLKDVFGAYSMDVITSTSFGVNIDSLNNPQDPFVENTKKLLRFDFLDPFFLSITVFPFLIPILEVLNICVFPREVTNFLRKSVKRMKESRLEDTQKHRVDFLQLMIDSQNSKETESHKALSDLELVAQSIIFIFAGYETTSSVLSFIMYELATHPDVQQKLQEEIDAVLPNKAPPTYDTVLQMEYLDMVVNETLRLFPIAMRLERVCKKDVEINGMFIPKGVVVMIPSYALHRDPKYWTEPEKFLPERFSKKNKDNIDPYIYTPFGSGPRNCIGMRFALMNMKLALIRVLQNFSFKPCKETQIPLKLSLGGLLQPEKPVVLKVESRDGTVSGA

SMILES | Ki [1] | Ki [3] | IC50 [4] | also measured
CCNc1ncc2c(n1)N1CCC[C@H]1CN(c1cccc(-c3noc(C)n3)c1)C2=O | 0.011 µM | > 10 µM | > 10 µM | Ki [2]: 2.15 µM
CNc1ncc2c(n1)N(C)CCN(c1cccc(-c3nnc(C)o3)c1)C2=O | 0.244 µM | > 10 µM | > 10 µM | Ki [2]: > 10 µM
CNCC[C@H](Oc1cccc(N2CCN(C)c3nc(N)ncc3C2=O)c1)c1cccs1 | – | – | – | inhibition at 1 µM [5]: < 50%; inhibition at 1 µM [6]: < 50%; inhibition at 1 µM [7]: < 50%; inhibition at 1 µM [8]: < 50%; inhibition at 1 µM [9]: < 50%; IC50 [10]: > 10 µM
CNCC[C@@H](Oc1cccc(N2CCN(C)CCC2=O)c1)c1cccs1 | 0.606 µM | – | – | –
CNCCC(Oc1cccc(N2CCN(C)c3cccnc3C2=O)c1)c1cccs1 (stereo not drawn) | 1.25 µM | – | – | –
CNCCC(Oc1cccc(N2CCN(C)c3cnccc3C2=O)c1)c1cccs1 (stereo not drawn) | 0.208 µM | – | – | –
CCNc1ncc2c(n1)N(C)CCN(c1ccccc1OC(CCNC)c1ccccc1)C2=O (stereo not drawn) | 3.49 µM | > 10 µM | > 10 µM | –
CCNc1ncc2c(n1)N1CCC[C@@H]1CN(c1cccc(OC(CCNC)c3ccccc3)c1)C2=O (stereo partly drawn) | 0.187 µM | – | – | –
CNCC[C@H](Oc1cccc(N2CCN(C)CCC2=O)c1)c1cccs1 | 2.8 µM | – | – | –
CCN(C)c1ncc2c(n1)N(C)CCN(c1cccc(-c3nnc(C)o3)c1)C2=O | > 10 µM | > 10 µM | > 10 µM | –
CCNc1ncc2c(n1)N1CCC[C@H]1CN(c1cccc(OC(CCNC)c3ccccc3)c1)C2=O (stereo partly drawn) | 0.336 µM | – | – | –
CCNc1ncc2c(n1)N(C)CCN(c1cccc(-c3nnc(C)o3)c1)C2=O | 0.081 µM | > 10 µM | > 10 µM | Ki [2]: 2.97 µM; microsomal CLint [11]: < 5 µL/min/mg; microsomal CLint [12]: < 5 µL/min/mg; inhibition at 1 µM [5]: < 50%; inhibition at 1 µM [6]: < 50%; inhibition at 1 µM [7]: < 50%; inhibition at 1 µM [8]: < 50%; inhibition at 1 µM [9]: < 50%; IC50 [10]: > 10 µM
CNCCC(Oc1cccc(N2CCN(C)c3ccccc3C2=O)c1)c1cccs1 (stereo not drawn) | 0.833 µM | – | – | –
CCNc1ncc(C(=O)N(C)c2cccc(OC(CCNC)c3ccccc3)c2)cn1 (stereo not drawn) | > 10 µM | > 10 µM | > 10 µM | –
CSc1ncc2c(n1)N(C)CCN(c1cccc(-c3nnc(C)o3)c1)C2=O | > 10 µM | > 10 µM | > 10 µM | Ki [2]: > 10 µM
CCNc1ncc2c(n1)N(CC)CCN(c1cccc(-c3nnc(C)o3)c1)C2=O | 0.178 µM | > 10 µM | > 10 µM | –
COCCNc1ncc2c(n1)N(C)CCN(c1cccc(-c3nnc(C)o3)c1)C2=O | > 10 µM | > 10 µM | > 10 µM | –
CNCC[C@H](Oc1cccc(N2CCN(C)c3ncccc3C2=O)c1)c1cccs1 | – | – | – | inhibition at 1 µM [5]: < 50%; inhibition at 1 µM [6]: < 50%; inhibition at 1 µM [7]: < 50%; inhibition at 1 µM [8]: < 50%; inhibition at 1 µM [9]: < 50%; IC50 [10]: > 10 µM
CCNc1ncc2c(n1)N(C)CCN(c1cccc(-c3nnc(C)o3)c1)C2 | 1.03 µM | > 10 µM | > 10 µM | –
CCNc1ncc2c(n1)N(C)CCN(c1ccccc1COC(CCNC)c1ccccc1)C2=O (stereo not drawn) | > 10 µM | > 10 µM | > 10 µM | –
CC(C)C[C@H](CN)CC(=O)O [PREGABALIN] | 0.019 µM | > 10 µM | > 10 µM | Ki [2]: 0.099 µM
